# Experimental data taken from ChEMBL document CHEMBL4041491, “Imidazo[1,2-a]pyrazin-8-amine core for the design of new adenosine receptor antagonists: Structural exploration to target the A3 and A2A subtypes” (Eur J Med Chem, 2017).
# Active and inactive are the calls of the source. The rule behind the calls is not given here.
# Columns and labels:
# Adenosine receptor A1 = molecular target: T1, Adenosine receptor A1 (Homo sapiens, UniProt P30542); assay: Displacement of [3H]DPCPX from human adenosine A1 receptor expressed in CHO cell membranes after 120 mins by scintillation counting method
# T1 sequence (P30542 whole entry): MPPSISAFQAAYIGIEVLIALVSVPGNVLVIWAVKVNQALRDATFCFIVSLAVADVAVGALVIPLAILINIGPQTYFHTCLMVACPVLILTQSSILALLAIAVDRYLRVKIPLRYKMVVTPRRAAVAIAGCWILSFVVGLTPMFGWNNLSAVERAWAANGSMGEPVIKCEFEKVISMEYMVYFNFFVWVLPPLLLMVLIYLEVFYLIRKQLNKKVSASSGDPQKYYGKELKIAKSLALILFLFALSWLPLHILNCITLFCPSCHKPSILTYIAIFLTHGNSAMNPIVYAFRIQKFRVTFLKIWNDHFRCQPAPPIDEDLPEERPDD
# Method in brief: (§1)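 hA1 CHO membranes (50 µg protein) with 1 nM [3H]DPCPX in 50 mM Tris HCl pH 7.4, 120 min at 25 °C. Six to eight antagonist concentrations, or 1 µM for percent inhibition. Nonspecific binding with 1 µM DPCPX. Ki via Cheng–Prusoff, four assays in duplicate, means ± SEM.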
# Adenosine receptor A2a [1] = molecular target: T2, Adenosine receptor A2a (Homo sapiens, UniProt P29274); assay: Displacement of [3H]ZM241385 from human adenosine A2A receptor expressed in CHO cell membranes after 60 mins by scintillation counting method
# Method in brief: (§2)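 hA2A CHO membranes (50 µg protein) with 1 nM [3H]ZM241385 in 50 mM Tris HCl, 10 mM MgCl2, pH 7.4, 60 min at 4 °C. Six to eight antagonist concentrations, or 1 µM for percent inhibition. Nonspecific binding with 1 µM ZM241385. Ki via Cheng–Prusoff, four assays in duplicate, means ± SEM.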
# [2] = molecular target: T3, Adenosine receptor A2b (Homo sapiens) (UniProt P29275); assay: Antagonist activity at human A2B receptor expressed in CHO cells assessed as inhibition of NECA-stimulated cAMP production at 1 uM by [3H]cAMP competition binding based scintillation counting method relative to control; assay type: functional, cell-based
# T3 sequence (whole entry): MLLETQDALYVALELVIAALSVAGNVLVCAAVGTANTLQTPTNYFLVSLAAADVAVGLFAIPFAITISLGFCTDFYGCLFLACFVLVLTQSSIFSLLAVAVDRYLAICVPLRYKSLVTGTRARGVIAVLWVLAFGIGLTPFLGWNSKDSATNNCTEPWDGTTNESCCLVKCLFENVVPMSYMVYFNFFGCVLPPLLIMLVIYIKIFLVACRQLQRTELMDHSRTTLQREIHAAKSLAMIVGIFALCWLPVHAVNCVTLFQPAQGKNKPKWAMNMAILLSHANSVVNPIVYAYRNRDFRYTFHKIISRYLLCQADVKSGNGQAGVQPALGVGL
# Method in brief: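 Transfected CHO cells (1 × 10^6/assay) in buffered saline pH 7.4 with adenosine deaminase 2 IU/ml and Ro 20-1724, preincubated 10 min at 37 °C. Test compound at 1 μM against 200 nM NECA-stimulated cAMP. TCA stop, ether extraction, cAMP measured by [3H]cAMP competition binding to bovine adrenal binding protein. Result given as percent inhibition.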
# Adenosine receptor A3 [3] = molecular target: T4, Adenosine receptor A3 (Homo sapiens, UniProt P0DMS8); assay: Displacement of [125I]AB-MECA from human adenosine A3 receptor expressed in CHO cell membranes at 1 uM after 120 mins by scintillation counting method relative to control
# [4] = molecular target: T5, Adenosine receptor A1 (Homo sapiens) (UniProt P30542); assay: Displacement of [3H]DPCPX from human adenosine A1 receptor expressed in CHO cell membranes at 1 uM after 120 mins by scintillation counting method relative to control; method in brief: as §1
# T5 sequence (whole entry): T1 sequence (P30542 whole entry)
# Hippocampus [5] = assay: Anti-ischemic activity in Wistar rat hippocampal slices assessed as latency time for 30 mins oxygen-glucose deprivation-induced occurrence of anoxic depolarization at 200 nM by electrophysiology method (reference value: 6.3 +/- 0.3 min)
# Adenosine receptor A2a [6] = molecular target: T2, Adenosine receptor A2a; assay: Displacement of [3H]ZM241385 from human adenosine A2A receptor expressed in CHO cell membranes at 1 uM after 60 mins by scintillation counting method relative to control; method in brief: as §2
# Adenosine receptor A3 [7] = molecular target: T4, Adenosine receptor A3; assay: Displacement of [125I]AB-MECA from human adenosine A3 receptor expressed in CHO cell membranes after 120 mins by scintillation counting method
# Method in brief: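 hA3 CHO membranes (50 µg protein) with 0.5 nM [125I]AB-MECA in 50 mM Tris HCl, 10 mM MgCl2, 1 mM EDTA, pH 7.4, 120 min at 4 °C. Six to eight ligand concentrations, or 1 µM for percent inhibition. Nonspecific binding with 1 µM AB-MECA; GF/B filtration. Ki by Cheng–Prusoff, four assays in duplicate, means ± SEM.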
# [8] = molecular target: T6, Adenosine receptor A3 (Rattus norvegicus) (UniProt P28647); assay: Displacement of [125I]AB-MECA from rat adenosine A3 receptor expressed in HEK293 cell membranes at 1 uM after 120 mins by scintillation counting method relative to control
# T6 sequence (whole entry): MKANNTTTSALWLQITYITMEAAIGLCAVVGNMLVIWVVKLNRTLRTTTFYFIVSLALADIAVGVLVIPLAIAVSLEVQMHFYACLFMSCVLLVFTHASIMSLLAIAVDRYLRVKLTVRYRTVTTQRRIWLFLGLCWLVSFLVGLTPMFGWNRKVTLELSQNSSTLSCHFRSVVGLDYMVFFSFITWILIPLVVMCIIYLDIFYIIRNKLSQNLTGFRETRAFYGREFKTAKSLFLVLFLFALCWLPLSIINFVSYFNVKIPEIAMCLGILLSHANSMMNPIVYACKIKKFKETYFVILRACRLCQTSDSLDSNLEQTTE
# Method in brief: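 rA3 receptor in HEK293 membranes (10 μg protein), 0.5 nM [125I]AB-MECA, 50 mM Tris–HCl, 10 mM MgCl2, 1 mM EDTA, pH 7.4, 120 min at 25 °C. Nonspecific binding with 1 μM AB-MECA; filtration and scintillation counting. Percent inhibition of specific binding at 1 µM.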
# Hippocampus [9] = assay: Anti-ischemic activity in Wistar rat model of 7 mins oxygen-glucose deprivation-induced cerebral ischemia assessed as recovery of fEPSP amplitude in CA1 region of hippocampal slices at 200 nM incubated for 15 mins prior to induction of oxygen-glucose deprivation and maintained during entire period of oxygen-glucose deprivation/reoxygenation subsequent incubation for 5 mins after OGD insult measured up to 15 mins by electrophysiology method; assay type: functional, tissue-based
# Method in brief: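 Rat hippocampal slices, CA1 stratum radiatum stimulated (80 μs, 0.066 Hz) at 40–50% of maximal fEPSP. Compound at 200 nM in aCSF, DMSO ≤0.05%, applied 15 min before, during and 5 min after 7-min OGD, then reperfusion in oxygenated aCSF. fEPSP amplitude expressed as % of mean over the 5 min before OGD.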
# Hippocampus [10] = assay: Anti-ischemic activity in Wistar rat hippocampal slices assessed as peak amplitude of 30 mins oxygen-glucose deprivation-induced anoxic depolarization at 200 nM by electrophysiology method (reference value: -7.5 +/- 1.2 mV); assay type: functional
# Method in brief: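 Rat hippocampal slices, extracellular d.c. recording in CA1 stratum radiatum. 30-min OGD, then reperfusion with oxygenated glucose aCSF. Compound at 200 nM, diluted from DMSO stock into aCSF, applied 15 min before, during and 5 min after OGD. AD latency in min from OGD onset; amplitude in mV at peak negativity. Mean ± SEM, n slices.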
# Adenosine receptor A3 [11] = molecular target: T4, Adenosine receptor A3; assay: Antagonist activity at human A3 receptor expressed in CHO cells assessed as inhibition of CI-IB-MECA-mediated inhibition of cAMP production by [3H]cAMP competition binding based scintillation counting method; assay type: cell-based
# Method in brief: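 hA3-transfected CHO cells (1 × 10^6/assay) in buffered saline pH 7.4 with adenosine deaminase and Ro 20-1724, preincubated 10 min at 37 °C. Antagonism of 100 nM Cl-IB-MECA inhibition of 1 µM forskolin-stimulated cAMP. cAMP measured by [3H]cAMP protein-binding assay. IC50 by sigmoid nonlinear regression, four independent experiments in triplicate, means ± SEM.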
# T2 sequence (P29274 whole entry): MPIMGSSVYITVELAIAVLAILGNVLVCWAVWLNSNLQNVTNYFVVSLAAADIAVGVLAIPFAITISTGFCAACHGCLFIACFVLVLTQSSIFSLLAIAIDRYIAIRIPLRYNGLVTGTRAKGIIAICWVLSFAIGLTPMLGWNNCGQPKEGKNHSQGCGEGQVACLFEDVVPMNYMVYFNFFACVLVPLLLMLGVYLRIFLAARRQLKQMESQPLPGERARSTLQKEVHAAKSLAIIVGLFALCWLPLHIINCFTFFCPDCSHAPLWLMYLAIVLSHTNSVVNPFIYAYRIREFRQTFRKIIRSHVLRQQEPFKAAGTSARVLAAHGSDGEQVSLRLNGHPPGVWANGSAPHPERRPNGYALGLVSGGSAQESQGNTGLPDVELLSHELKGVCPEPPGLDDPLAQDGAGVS
# T4 sequence (P0DMS8 whole entry, looked up): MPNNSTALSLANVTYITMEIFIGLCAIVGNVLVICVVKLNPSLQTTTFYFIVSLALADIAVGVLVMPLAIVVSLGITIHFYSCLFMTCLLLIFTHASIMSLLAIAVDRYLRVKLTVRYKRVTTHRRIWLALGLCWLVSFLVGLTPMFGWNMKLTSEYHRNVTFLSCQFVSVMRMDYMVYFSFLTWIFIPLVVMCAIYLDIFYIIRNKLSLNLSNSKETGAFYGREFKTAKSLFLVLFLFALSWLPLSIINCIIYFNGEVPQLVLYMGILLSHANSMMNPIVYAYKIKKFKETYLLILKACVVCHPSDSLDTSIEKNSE
Ki (Adenosine receptor A1) [µM],Ki (Adenosine receptor A2a [1]) [µM],inhibition [2] [%],inhibition (Adenosine receptor A3 [3]) [%],inhibition [4] [%],inhibition (Adenosine receptor A2a [6]) [%],Ki (Adenosine receptor A3 [7]) [µM],inhibition [8] [%],IC50 (Adenosine receptor A3 [11]) [µM],Structure (SMILES),Time (Hippocampus [5]) [min],Activity (Hippocampus [9]),Activity (Hippocampus [10]) [mV]
0.21,0.265,29,28,–,–,–,–,–,Nc1nc(Br)cn2cc(-c3ccco3)nc12,–,–,–
–,–,3,–,11,1,0.054,2,0.172,O=C(Nc1nc(-c2ccccc2)cn2cc(-c3ccccc3)nc12)c1cccnc1,8.2,Active,-7.1
0.143,0.52,10,21,–,–,–,–,–,Nc1nc(-c2ccccc2)cn2cc(-c3ccco3)nc12,–,–,–
0.18,0.31,36,23,–,–,–,–,–,Nc1nc(-c2ccccc2)cn2cc(-c3ccccc3)nc12,–,–,–
